# In ChEMBL document CHEMBL4261484, “Design, synthesis and anticonvulsant-analgesic activity of new N-[(phenoxy)alkyl]- and N-[(phenoxy)ethoxyethyl]aminoalkanols” (Medchemcomm, 2017):
# Tests used:
# HepG2 = test: Cytotoxicity against human HepG2 cells assessed as effect on cell viability at 10 to 200 uM after 24 hrs by MTT assay; format: cell-based; conditions: hepg2, 24 h
# Outline: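 HepG2 cells grown in MEM with 10% FBS (37 °C, 5% CO2) and seeded at 1 × 10^4. After overnight culture, doxorubicin 10–200 μM for 24 h. MTT added for 3 h, crystals dissolved, OD 570 nm. Viability is % of control ± SEM, three independent experiments.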
# Mus musculus [1] = test: Anticonvulsant activity in mouse assessed as protection against subcutaneous pentylenetetrazole-induced seizures by measuring latency time of tonic seizures at 100 mg/kg, ip measured for 30 mins post pentylenetetrazole challenge at 0.5 hrs after compound dosing (reference value: 562.8 to 614.9 secs); format: functional
# Mus musculus [2] = test: Anticonvulsant activity in mouse assessed as protection against subcutaneous pentylenetetrazole-induced seizures at 100 mg/kg, ip measured for 30 mins post pentylenetetrazole challenge at 0.5 hrs after compound dosing relative to control; format: functional
# Mus musculus [3] = test: Anticonvulsant activity in mouse assessed as protection against subcutaneous pentylenetetrazole-induced seizures at 50 mg/kg, ip measured for 30 mins post pentylenetetrazole challenge at 0.5 hrs after compound dosing relative to control; format: functional
# [4] = Neurotoxicity in ip dosed mouse assessed as motor impairment measured after 15 mins by rotarod test; conditions: in vivo
# Mus musculus [5] = test: Anticonvulsant activity in mouse assessed as current strength required to induce tonic hind-limb extension in 50% of the animals at 10 mg/kg, ip by maximal electroshock seizure threshold test (reference value: 6.05 to 8.13 mA); format: functional
# Mus musculus [6] = test: Anticonvulsant activity in mouse assessed as increase in electroconvulsive threshold at 10 mg/kg, ip by maximal electroshock seizure threshold test relative to control; format: functional
# [7] = Neurotoxicity in ip dosed mouse assessed as motor impairment measured for one min by rotarod test; format: toxicity, organism-based; conditions: in vivo
# Outline: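 Mice trained on an accelerating rotarod, then tested at least 24 h later after ip pretreatment, on a rod turning at 10 rpm. Neurotoxicity was scored as failure to stay on the rod for one minute. Read-out is mice impaired over mice tested.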
# [8] = Protection index, ratio of TD50 for neurotoxicity in ip dosed mouse by rotarod test to ED50 for anticonvulsant activity in mouse by maximal electroshock seizure test; format: toxicity, organism-based; conditions: in vivo, read-out: Ratio TD50/ED50
# Mus musculus [9] = test: Anticonvulsant activity in mouse assessed as current strength required to induce tonic hind-limb extension in 50% of the animals at 2.5 mg/kg, ip by maximal electroshock seizure threshold test (reference value: 6.05 to 8.13 mA); format: functional
# Mus musculus [10] = test: Anticonvulsant activity in mouse assessed as increase in electroconvulsive threshold at 2.5 mg/kg, ip by maximal electroshock seizure threshold test relative to control; format: functional
structure (smiles),measurement,setting,value
COc1cccc2c1C(=O)c1c(O)c3c(c(O)c1C2=O)C[C@@](O)(C(=O)CO)C[C@@H]3O[C@H]1C[C@H](N)[C@H](O)[C@H](C)O1 [DOXORUBICIN],Activity,HepG2,Toxic
CCC1(C)CC(=O)NC1=O (stereo unspecified) [ETHOSUXIMIDE],Time,Mus musculus [1],1470 s
same,Activity,Mus musculus [2],139.06%
same,Activity,Mus musculus [3],123.94%
COC[C@@H](NC(C)=O)C(=O)NCc1ccccc1 [LACOSAMIDE],TD50 at 0.25 h,[4],42.5 mg/kg
same,Activity,Mus musculus [5],>25 mA
same,Activity,Mus musculus [6],>413.22%
O=C1NC(=O)C(c2ccccc2)(c2ccccc2)N1 [PHENYTOIN],TD50 at 1 min,[7],68.7 mg/kg
same,selectivity ratio,[8],10.3
same,Activity,Mus musculus [9],7.46 mA
same,Activity,Mus musculus [10],23.31%
